Compound activity from PubChem.
Hits are enriched below; roughly 4.3% of the tested compounds scored in any of these assays.
APP 5'UTR act – APP 5'UTR luciferase reporter activation. SH-SY5Y APP 5'UTR luciferase reporter, luminescence; zero percent = DMSO vehicle wells. activation, % at 2 µM. hit rate 1% among 190,000. AID 1276;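 active means activation above a set limit, based on mean plus 3 SD of controls, cut at about 140% in these data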
FLuc stim CS – affects firefly luciferase, flagging false hits in luciferase stimulation screens | P08659 | ATPlite luciferase biochemical, luminescence, 10 min; 0 = ATP-free wells, 1 = DMSO control | activation factor at 10 µM | 200,000 tested, under 10 active | AID 1027;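 active means luciferase activation factor, scaled between plate controls, of at least 2 with compound at 10 µM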
Target sequence (P08659 whole entry, looked up): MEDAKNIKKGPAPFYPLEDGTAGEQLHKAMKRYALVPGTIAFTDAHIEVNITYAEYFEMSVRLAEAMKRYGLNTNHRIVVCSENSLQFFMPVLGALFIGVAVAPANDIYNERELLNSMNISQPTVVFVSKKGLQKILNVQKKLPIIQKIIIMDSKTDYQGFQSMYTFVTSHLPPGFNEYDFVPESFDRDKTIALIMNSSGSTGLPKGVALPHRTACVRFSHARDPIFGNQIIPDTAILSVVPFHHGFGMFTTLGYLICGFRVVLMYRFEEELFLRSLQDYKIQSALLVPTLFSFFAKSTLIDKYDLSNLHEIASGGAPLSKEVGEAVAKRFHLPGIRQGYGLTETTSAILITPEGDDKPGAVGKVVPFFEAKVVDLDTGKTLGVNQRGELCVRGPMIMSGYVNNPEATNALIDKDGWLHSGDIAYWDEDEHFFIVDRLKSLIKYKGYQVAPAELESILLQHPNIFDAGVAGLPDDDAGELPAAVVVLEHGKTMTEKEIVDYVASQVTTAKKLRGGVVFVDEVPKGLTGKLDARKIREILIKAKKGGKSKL
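Assay system: Luciferase/luciferin detection reagent, cell-free biochemical luciferase assay / Read-out: luciferase activation / Benchmarks: No-ATP low control, compound-free enzyme-plus-ATP high control / Medium: PBS buffer for ATP / Detection: luminescence measurement of luciferase light output / Schedule: 10 min at ambient temperature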
SDO1 yeast rescue – compounds rescuing growth of sdo1-depleted yeast, bone marrow failure model. S. cerevisiae sdo1-depleted JHY4D growth rescue, OD600 30 h; hits give high values; pdr5 snq2 efflux-pump mutant strain. z-score at 10 µM. hit rate 0.21% among 140,000;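 active means z-score above 3 at both the 24 hr and the 30 hr optical density reads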
STAT1 activator – STAT1 signaling activation; AID 932; activation (% of control), % at 5.5 µM; NIH 3T3 STAT1-luciferase reporter, IFN-gamma, luminescence; 100% = IFN-gamma alone, no compound; hit rate 2.6% among 200,000;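 active means activation above the screen-wide mean activation plus 3 SD, cut at about 130% in these data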
FLuc inh counter – Photinus pyralis luciferase inhibition counter-screen; AID 1006; inhibition, % at 10 µM; hit rate 1.5% among 200,000; ATPLite firefly luciferase biochemical luminescence, 10 min;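 active means inhibition above about 50% when tested at 10 µM, limit read from the data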
NF-kB neuron act – compounds increasing NF-kB expression in human neuronal cells; NF-kB reporter expression; hits give high values; hit rate 1.6% among 190,000; fold change at 12.5 µM; in the data active means fold change above about 3.3
Large screens that a line does not name were inactive.

O=C(Nc1ccccc1)c1cc2ccccc2c(=O)s1	STAT1 activator 145.9
O=C(CSc1nncc2ccccc12)N1CCCCC1	STAT1 activator 130 (no result: SDO1 yeast rescue)
Cc1ccc2cc(/C=N/NC(=O)c3ccc(F)cc3)c(Cl)nc2c1	none (no result: SDO1 yeast rescue)
Cn1c(=O)n(C)c2cc(S(=O)(=O)NCCO)ccc21	none
COc1ccc(C(=O)NCCC2=CCCCC2)cc1	APP 5'UTR act 154, STAT1 activator 138, FLuc inh counter 50, NF-kB neuron act 3.4
COC1=C(c2ccccc2)C(=O)c2ccccc2C1=O	none
Cc1c(C(=O)Nc2ccccc2)csc1-c1ccccc1	APP 5'UTR act 189, STAT1 activator 137, FLuc inh counter 82, NF-kB neuron act 5.2
O=C(O/N=C1\CCCc2ccccc21)c1cccc(Cl)c1	none
COc1ccc(CC(=O)OCC(=O)c2ccc(OC)cc2)cc1	none
O=C(NC12CC3CC(CC(C3)C1)C2)c1ccc(-c2ccccc2Cl)o1	APP 5'UTR act 182, STAT1 activator 171
Cc1nc2ccc3nc(NC(=O)C4COc5ccccc5O4)sc3c2s1 (configuration not stated)	none
Cn1c(=O)c2[nH]c(CN3CCN(Cc4ccccc4)CC3)nc2n(C)c1=O	none
CCOC(=O)c1cc(C(=O)Nc2ccccc2F)nn1C	STAT1 activator 133, NF-kB neuron act 5.9
CC1=CC(=C2C(=O)c3ccccc3C2=O)C=C(C)N1C	STAT1 activator 135.4
Cc1ccc(C2(C)NC(=O)N(CC(=O)Nc3ccc4c(c3)OCO4)C2=O)cc1 (configuration not stated)	none
Cc1ccccc1-c1nc2cc(N)ccc2o1	STAT1 activator 141, FLuc inh counter 55, NF-kB neuron act 4
Fc1ccc(-c2nnc(NC3=NCCCCC3)o2)cc1	FLuc inh counter 87
COc1cc(C(=O)Nc2ccc3c(c2)CCN3C(C)=O)cc(OC)c1OC	none (no result: SDO1 yeast rescue)
CN(C)c1ccc2c(c1)OC(N)=C(C#N)C2c1cccc(F)c1 (configuration not stated)	NF-kB neuron act 5
NC(=O)c1ccc2nc(NC(=O)c3ccc(N)cc3)sc2c1	STAT1 activator 142 (no result: SDO1 yeast rescue)
Cc1cc(=O)n2[nH]c(-c3ccc(Cl)cc3)cc2n1	STAT1 activator 143
Cn1[nH]c(C(F)(F)F)c(C=Nc2ccc(Cl)cc2)c1=O	APP 5'UTR act 182 (no result: SDO1 yeast rescue)
Cc1cccc(NCc2nc3ccccc3n2Cc2ccccc2)c1	none
CC(=O)N1CC[n+]2c(-c3ccc(Cl)cc3)csc21	none
O=C(NCCC1=CCCCC1)c1ccc(CN2CCOCC2)cc1	STAT1 activator 134
COC(=O)CSc1nnc(-c2ccco2)n1Cc1ccco1	none
CC1CCc2nc(NC(=O)Nc3ccc4c(c3)OCO4)sc2C1 (configuration not stated)	FLuc inh counter 53
CCOc1ccc(NC(=S)N(CCc2c(C)[nH]c3ccccc23)Cc2ccco2)cc1	none
O=C(/C=C/c1ccc2c(c1)OCO2)Nc1cccnc1	APP 5'UTR act 162, FLuc inh counter 87 (no result: SDO1 yeast rescue)
CCc1nnc(NC(=O)c2csc3c2CCC(C)C3)s1 (configuration not stated)	APP 5'UTR act 145.2 (no result: SDO1 yeast rescue)
O=C(NC(=S)Nc1ccccc1)c1ccc(Br)o1	STAT1 activator 138 (no result: SDO1 yeast rescue)
COCCn1c(/C=C/c2ccccc2)nc2ccccc21	STAT1 activator 146, FLuc inh counter 86, NF-kB neuron act 3.9 (no result: SDO1 yeast rescue)
CCCc1ccc(C(=O)/C=C/N(C)C)cc1	FLuc inh counter 74 (no result: SDO1 yeast rescue)
CCCn1nnc(NC(=O)c2ccc(OC)cc2)n1	none
Cc1ccc2c(N)c(C#N)sc2n1	none
Cc1ccc(-c2cn(-c3ccccc3)c(SCC(=O)NC3CCS(=O)(=O)C3)n2)cc1C (configuration not stated)	STAT1 activator 136
O=C(Nc1ccc(CN2CCOCC2)cc1)c1cc2ccccc2o1	APP 5'UTR act 168, STAT1 activator 134, FLuc inh counter 60
O=C(c1cc(COc2ccc(F)cc2F)on1)N1CCSCC1	STAT1 activator 138 (no result: SDO1 yeast rescue)
CCOc1ccc(NC(=O)Nc2ccc3nsnc3c2)cc1	none (no result: SDO1 yeast rescue)
COc1cc(-c2nc(-c3ccc(C)nc3OC)no2)cc(OC)c1OC	none (no result: APP 5'UTR act, SDO1 yeast rescue, STAT1 activator, NF-kB neuron act)
CCOC(=O)CSc1nc2ccsc2c(=O)[nH]1	none (no result: SDO1 yeast rescue)
CC(C)c1ccc2c(c1)C1(NN=C(c3ccccc3)S1)C(=O)N2 (configuration not stated)	STAT1 activator 128.7
O=C(CN1C(=O)C(=O)N(C2CCCC2)C1=O)Nc1ccc(N2CCOCC2)cc1	none (no result: SDO1 yeast rescue)
O=C(Nc1ccc2oc(-c3ccncc3)nc2c1)c1ccccc1	none (no result: SDO1 yeast rescue)
Oc1ccc(/C=N/N2CCOCC2)c(O)c1O	none (no result: SDO1 yeast rescue)
CCC(=O)N(Cc1ccco1)c1nc(-c2ccc(OC)cc2)cs1	none (no result: APP 5'UTR act)
Clc1ccccc1CSc1ncn(-c2ccccc2)n1	STAT1 activator 131
O=C(Cc1ccccc1)NNC1=NS(=O)(=O)c2ccccc21	none (no result: SDO1 yeast rescue)
Cc1ccc(S(=O)(=O)N2CCOCC2)cc1NC(=O)COC(=O)CNC(=O)c1ccc(Oc2ccccc2)cc1	FLuc inh counter 73
Cc1cc(C(=O)CSc2nnnn2C)c(C)n1-c1cccc(F)c1	STAT1 activator 131, NF-kB neuron act 4.8
Cc1ccc(C(=O)O/N=C2\CCCc3ccccc32)cc1	STAT1 activator 135, FLuc inh counter 94
CC1=CC(C)(C)N(S(=O)(=O)c2ccc(C)cc2)c2cc(C)ccc21	NF-kB neuron act 4.37
O=C(/C=C/c1ccco1)Nc1ccc2c(c1)OCO2	FLuc inh counter 66, NF-kB neuron act 4.6 (no result: SDO1 yeast rescue)
CC(=O)c1ccc(Nc2nc(=O)c3cccnc3s2)cc1	STAT1 activator 136, NF-kB neuron act 3.9
CN1CCN(CC(=O)Nc2cc(N(C)C)nc3ccccc23)CC1	none (no result: SDO1 yeast rescue)
Cc1ccc(O)c(NC(=O)CCC2CCCCC2)c1	NF-kB neuron act 4.1
CCC(=O)Oc1ccc(-c2nc(-c3cccnc3)no2)cc1	FLuc inh counter 61
CCCc1noc(-c2ccc(-c3ccccc3)cc2)n1	STAT1 activator 138, NF-kB neuron act 5.7
CCCCNS(=O)(=O)c1ccc(NS(=O)(=O)c2c(C)cc(C)cc2C)cc1	none
Cc1c(NC(=O)COC(=O)c2cc(-c3ccc(-c4ccccc4)cc3)nc3ccccc23)c(=O)n(-c2ccccc2)n1C	STAT1 activator 146.5, FLuc inh counter 84.7, NF-kB neuron act 4.11
Cc1c(NS(=O)(=O)c2ccc(Cl)c(C(=O)OC(C)C(=O)NCc3ccco3)c2)c(=O)n(-c2ccccc2)n1C (configuration not stated)	none (no result: SDO1 yeast rescue)
CC(C)(C)NC(=O)COC(=O)c1ccccc1OCC(=O)Nc1ccc(Br)cc1	FLuc inh counter 64
CCC(C(=O)Nc1ccccc1OC)n1c(C(=O)OC)cc2ccsc21 (configuration not stated)	none
O=C(CNC(=O)c1ccc(Cl)cc1)OCc1nc2ccccc2s1	none
O=C(CSc1cccc2cccnc12)N1CCCC1	NF-kB neuron act 5
COc1cccc(C=Nc2cccc3c(=O)[nH][nH]c(=O)c23)c1O	FLuc inh counter 80 (no result: SDO1 yeast rescue)
O=[N+]([O-])c1ccc(/C=C/c2ccc3ccccc3n2)cc1	APP 5'UTR act 165, FLuc inh counter 76, NF-kB neuron act 5.2 (no result: SDO1 yeast rescue)
CCOc1ccc(C(=O)CSc2nnc3ccccn23)cc1	STAT1 activator 141, NF-kB neuron act 4.1
COCC(=O)Nc1ccc(OCc2ccccc2)cc1	STAT1 activator 131
